# Test results taken from ChEMBL document CHEMBL3861950, “Design, synthesis and evaluation of novel 19F magnetic resonance sensitive protein tyrosine phosphatase inhibitors” (Medchemcomm, 2016).
# Key:
# [1] = target: T1, Receptor-type tyrosine-protein phosphatase C (Homo sapiens, UniProt P08575); assay: Inhibition of recombinant CD45 (unknown origin) using pNPP as substrate by spectrophotometric method
# T1 sequence (P08575 whole entry): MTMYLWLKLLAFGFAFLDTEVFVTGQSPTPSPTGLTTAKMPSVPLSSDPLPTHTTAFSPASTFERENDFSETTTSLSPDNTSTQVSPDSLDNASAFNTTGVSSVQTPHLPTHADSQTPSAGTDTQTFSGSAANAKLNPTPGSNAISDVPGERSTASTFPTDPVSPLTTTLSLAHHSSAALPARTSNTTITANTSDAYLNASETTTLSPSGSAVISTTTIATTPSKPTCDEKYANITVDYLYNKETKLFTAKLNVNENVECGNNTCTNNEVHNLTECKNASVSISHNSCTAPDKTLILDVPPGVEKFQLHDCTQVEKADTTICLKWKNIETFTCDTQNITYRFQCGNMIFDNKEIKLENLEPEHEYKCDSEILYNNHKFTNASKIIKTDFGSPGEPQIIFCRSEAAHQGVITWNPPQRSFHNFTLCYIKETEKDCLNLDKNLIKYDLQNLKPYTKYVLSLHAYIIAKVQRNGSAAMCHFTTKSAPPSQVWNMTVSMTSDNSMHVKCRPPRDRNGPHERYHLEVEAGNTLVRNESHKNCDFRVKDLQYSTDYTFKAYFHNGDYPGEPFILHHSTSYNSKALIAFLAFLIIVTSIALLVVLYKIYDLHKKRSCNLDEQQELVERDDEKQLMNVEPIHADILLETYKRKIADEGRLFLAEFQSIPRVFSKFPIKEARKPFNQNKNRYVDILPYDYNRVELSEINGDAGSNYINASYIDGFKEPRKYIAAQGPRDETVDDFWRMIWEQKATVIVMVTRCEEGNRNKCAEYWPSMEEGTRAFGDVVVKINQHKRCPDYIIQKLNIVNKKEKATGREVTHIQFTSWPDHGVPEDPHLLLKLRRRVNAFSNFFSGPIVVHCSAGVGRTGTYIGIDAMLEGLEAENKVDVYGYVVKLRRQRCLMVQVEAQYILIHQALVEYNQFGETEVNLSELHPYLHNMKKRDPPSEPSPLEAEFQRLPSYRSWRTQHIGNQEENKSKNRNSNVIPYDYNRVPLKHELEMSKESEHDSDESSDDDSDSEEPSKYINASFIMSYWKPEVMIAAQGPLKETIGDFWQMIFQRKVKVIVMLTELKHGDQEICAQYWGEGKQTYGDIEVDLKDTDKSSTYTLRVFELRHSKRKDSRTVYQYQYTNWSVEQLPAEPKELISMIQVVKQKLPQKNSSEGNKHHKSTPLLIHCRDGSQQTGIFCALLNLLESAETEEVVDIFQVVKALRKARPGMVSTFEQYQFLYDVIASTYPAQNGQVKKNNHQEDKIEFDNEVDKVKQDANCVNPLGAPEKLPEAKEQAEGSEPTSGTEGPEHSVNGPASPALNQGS
# Method in brief: (§1)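 Recombinant PTP prepared in-house, assayed with pNPP substrate in 50 mM 3,3-dimethylglutarate buffer pH 7.0 containing 1 mM EDTA and 150 mM NaCl at 25 °C, in 96-well format. p-Nitrophenol product was quantified by absorbance at 405 nm. Non-enzymatic pNPP hydrolysis was corrected using a no-enzyme control.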
# [2] = Selectivity ratio of IC50 for recombinant SHP2 (unknown origin) to IC50 for recombinant Mycobacterium tuberculosis PTPB
# [3] = Inhibition of recombinant Mycobacterium tuberculosis PTPB using pNPP as substrate by spectrophotometric method
# Method in brief: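 Recombinant enzyme made in-house. Substrate pNPP in 50 mM 3,3-dimethylglutarate buffer, pH 7.0, with 1 mM EDTA and 150 mM NaCl, at 25 °C, screened in 96-well format. p-Nitrophenol product read at 405 nm. Non-enzymatic pNPP hydrolysis was corrected using a control without enzyme.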
# [4] = Selectivity ratio of IC50 for recombinant LYP (unknown origin) to IC50 for recombinant Mycobacterium tuberculosis PTPB
# [5] = target: Tyrosine-protein phosphatase non-receptor type 13 (Homo sapiens, UniProt Q12923); assay: Inhibition of recombinant FAP1 (unknown origin) using pNPP as substrate by spectrophotometric method; method in brief: as §1
# Chain of Tyrosine-protein phosphatase non-receptor type 13 (Q12923 whole entry): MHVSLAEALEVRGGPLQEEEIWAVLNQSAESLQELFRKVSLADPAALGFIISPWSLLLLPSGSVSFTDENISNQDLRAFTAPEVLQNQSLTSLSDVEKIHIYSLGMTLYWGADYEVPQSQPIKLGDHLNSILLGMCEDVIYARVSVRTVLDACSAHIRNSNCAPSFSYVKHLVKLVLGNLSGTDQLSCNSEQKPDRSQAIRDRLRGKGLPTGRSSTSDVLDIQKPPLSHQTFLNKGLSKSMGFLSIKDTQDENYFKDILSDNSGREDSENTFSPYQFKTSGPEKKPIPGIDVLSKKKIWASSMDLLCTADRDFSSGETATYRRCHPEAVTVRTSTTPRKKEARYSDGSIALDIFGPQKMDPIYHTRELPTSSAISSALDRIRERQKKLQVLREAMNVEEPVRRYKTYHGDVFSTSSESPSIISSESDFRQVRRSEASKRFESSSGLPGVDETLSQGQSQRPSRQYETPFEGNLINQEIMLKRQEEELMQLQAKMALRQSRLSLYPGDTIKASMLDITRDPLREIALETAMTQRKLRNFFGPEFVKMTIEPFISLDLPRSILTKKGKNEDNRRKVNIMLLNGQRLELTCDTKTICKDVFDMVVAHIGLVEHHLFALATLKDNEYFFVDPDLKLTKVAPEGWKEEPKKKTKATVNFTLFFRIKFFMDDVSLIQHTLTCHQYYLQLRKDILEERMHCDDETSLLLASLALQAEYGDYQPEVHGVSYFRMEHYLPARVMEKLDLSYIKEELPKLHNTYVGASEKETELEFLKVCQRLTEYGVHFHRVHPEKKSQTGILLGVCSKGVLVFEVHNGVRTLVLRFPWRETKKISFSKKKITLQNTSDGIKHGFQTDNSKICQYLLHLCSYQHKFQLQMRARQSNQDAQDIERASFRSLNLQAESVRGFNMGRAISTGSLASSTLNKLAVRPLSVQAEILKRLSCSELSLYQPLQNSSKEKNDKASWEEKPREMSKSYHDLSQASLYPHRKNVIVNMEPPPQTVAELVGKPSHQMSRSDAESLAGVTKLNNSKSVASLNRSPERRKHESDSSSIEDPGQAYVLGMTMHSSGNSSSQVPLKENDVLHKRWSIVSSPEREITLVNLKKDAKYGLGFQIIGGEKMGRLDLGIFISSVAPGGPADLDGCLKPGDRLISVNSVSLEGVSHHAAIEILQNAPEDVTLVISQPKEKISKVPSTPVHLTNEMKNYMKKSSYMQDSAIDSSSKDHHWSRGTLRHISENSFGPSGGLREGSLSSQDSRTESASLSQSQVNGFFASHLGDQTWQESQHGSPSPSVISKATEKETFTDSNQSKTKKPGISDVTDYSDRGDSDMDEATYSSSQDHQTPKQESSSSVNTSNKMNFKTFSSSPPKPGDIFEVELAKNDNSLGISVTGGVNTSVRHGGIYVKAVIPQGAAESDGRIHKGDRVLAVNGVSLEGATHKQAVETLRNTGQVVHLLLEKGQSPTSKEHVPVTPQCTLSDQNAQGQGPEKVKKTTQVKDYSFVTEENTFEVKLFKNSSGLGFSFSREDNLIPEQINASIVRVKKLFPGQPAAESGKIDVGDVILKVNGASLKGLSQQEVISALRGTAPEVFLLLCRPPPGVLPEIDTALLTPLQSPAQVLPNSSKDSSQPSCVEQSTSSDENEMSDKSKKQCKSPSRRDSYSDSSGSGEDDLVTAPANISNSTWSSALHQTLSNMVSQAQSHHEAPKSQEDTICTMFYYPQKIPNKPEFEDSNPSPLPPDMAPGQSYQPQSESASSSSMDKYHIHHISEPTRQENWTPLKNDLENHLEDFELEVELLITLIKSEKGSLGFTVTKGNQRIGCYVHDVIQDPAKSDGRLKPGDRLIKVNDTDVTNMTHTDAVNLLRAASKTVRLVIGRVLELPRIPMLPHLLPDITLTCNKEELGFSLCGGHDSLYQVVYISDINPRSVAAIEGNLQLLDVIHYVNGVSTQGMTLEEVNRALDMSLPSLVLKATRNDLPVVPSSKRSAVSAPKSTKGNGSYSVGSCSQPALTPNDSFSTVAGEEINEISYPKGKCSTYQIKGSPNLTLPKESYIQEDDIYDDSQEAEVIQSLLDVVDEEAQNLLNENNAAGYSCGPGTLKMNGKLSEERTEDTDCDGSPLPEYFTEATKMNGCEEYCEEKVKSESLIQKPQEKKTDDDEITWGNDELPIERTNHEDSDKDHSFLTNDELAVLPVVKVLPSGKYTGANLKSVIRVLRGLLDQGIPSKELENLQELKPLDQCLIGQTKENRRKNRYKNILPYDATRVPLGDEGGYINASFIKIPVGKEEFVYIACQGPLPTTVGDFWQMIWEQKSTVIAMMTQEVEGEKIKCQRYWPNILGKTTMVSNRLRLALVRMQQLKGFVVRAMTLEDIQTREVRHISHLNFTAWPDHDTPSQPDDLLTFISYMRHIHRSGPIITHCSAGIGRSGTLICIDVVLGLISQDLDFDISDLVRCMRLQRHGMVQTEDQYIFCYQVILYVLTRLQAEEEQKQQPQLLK
# [6] = target: T2, Tyrosine-protein phosphatase non-receptor type 22 (Homo sapiens, UniProt Q9Y2R2); assay: Inhibition of recombinant LYP (unknown origin) using pNPP as substrate by spectrophotometric method; method in brief: as §1
# T2 sequence (Q9Y2R2 whole entry): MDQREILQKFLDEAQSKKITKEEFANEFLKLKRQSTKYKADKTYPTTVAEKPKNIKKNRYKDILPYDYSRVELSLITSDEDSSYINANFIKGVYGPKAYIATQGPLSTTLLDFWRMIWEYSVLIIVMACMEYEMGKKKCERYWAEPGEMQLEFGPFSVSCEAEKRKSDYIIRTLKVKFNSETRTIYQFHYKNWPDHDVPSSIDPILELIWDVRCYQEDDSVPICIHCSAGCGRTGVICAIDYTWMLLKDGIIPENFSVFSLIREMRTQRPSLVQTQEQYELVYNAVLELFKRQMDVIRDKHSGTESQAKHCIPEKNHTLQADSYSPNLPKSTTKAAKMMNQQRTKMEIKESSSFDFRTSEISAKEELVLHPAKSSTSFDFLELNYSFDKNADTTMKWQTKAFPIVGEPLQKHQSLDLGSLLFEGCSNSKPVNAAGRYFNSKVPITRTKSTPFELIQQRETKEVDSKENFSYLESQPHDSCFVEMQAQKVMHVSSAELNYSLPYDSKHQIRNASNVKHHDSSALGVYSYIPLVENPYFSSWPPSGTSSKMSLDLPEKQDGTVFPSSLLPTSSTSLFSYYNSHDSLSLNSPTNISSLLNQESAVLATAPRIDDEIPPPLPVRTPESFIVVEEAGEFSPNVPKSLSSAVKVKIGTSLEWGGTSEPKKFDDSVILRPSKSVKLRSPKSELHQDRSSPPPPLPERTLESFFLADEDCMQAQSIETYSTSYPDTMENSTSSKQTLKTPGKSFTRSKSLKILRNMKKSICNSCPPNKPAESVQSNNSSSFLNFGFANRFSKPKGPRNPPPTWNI
structure (smiles),measurement,setting,value
Cc1ccc(S(=O)(=O)NNC(=O)COc2ccc3cc(C(O)(C(F)(F)F)C(F)(F)F)c(O)cc3c2)cc1,IC50,[1],16.1 µM
same,Ratio IC50,[2],> 7
same,IC50,[3],2.3 µM
same,Ratio IC50,[4],> 7
same,IC50,[5],14.9 µM
same,IC50,[6],15.4 µM
